Assay outcomes deposited in PubChem BioAssay by Broad Institute.
HIV Env fusion = inhibitors of HIV-1 Env-driven cell-cell fusion, primary screen, HeLa-JRFL effector, CEM21 target cells, luciferase; inhibition, % at 12.3 µM; 360,000 compounds, 1.1% hits; AID 651610, 2012;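 active means mean replicate inhibition score of at least 50 and every replicate individually at or above 50; inconclusive means only one of the two criteria met; inactive means mean below 50 and not all replicates reaching 50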;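 further: 0% = plate neutral controls and 100% = maraviroc near 300 nM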
Wnt act = Wnt/beta-catenin pathway activators, primary screen, cell-based, plate reader, single point | Wnt/beta-catenin reporter cell assay, activator | activation, % at 9.35 µM | 300,000 compounds, 1.2% hits; in the data active means activation above about 30%, passing the limit was not always enough; inconclusive means no clear call, values can overlap the other calls;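 further: 0% = neutral control wells and 100% = positive control wells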
MITF TRPM1 HTS = activators of MITF-driven TRPM1 promoter reporter, primary screen, cell-based, SK-MEL-5, luciferase, single point; SK-MEL-5 TRPM1-promoter luciferase, 24 h; % of positive control, neutral wells = 0; activation, % at 12.5 µM; 300,000 compounds, 0.75% hits;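 active means mean activation of at least 80% with every replicate also reaching 80%; inconclusive means mean reaches 80% but some replicate falls short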;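 further: 0% = neutral control wells and 100% = parthenolide positive control wells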
esBAF inh = Bmi1 luciferase reporter increase in mESCs, primary screen, esBAF inhibitor project, mouse ES cells, Bmi1 luciferase knock-in, single point; reporter increase, % at 12.5 µM; 350,000 compounds, 2% hits; 24 h; 100% = twice the neutral-well signal; AID 602393, 2012; in the data active means activation above about 40%; inconclusive means no clear call, values can overlap the other calls;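 further: 0% = median of the plate's neutral control wells and 100% = double that signal; a rise in the Bmi1 reporter signal indicates esBAF inhibition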
Cneo AK release = Cryptococcus neoformans cell lysis inducers, primary screen, AK release luminescence, single concentration; C. neoformans lysis, adenylate kinase release luminescence, 4 h; normalised: neutral wells 0, clomiphene wells 100; lysis activity, % at 15 µM; 360,000 compounds, 0.2% hits; AID 651654, 2012;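 active means mean lysis activity across replicates of at least 80%, whatever share of replicates individually reach that level; inactive means mean lysis activity below 80%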
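Material – Cryptococcus neoformans yeast cells · Quantity – 5 × 10^6 yeast cells/mL · Buffer or medium – YPD medium · Compound – single dose · Timing – 4 h static compound exposure, 37 °C, read 1 h post-reagent · Signal – adenylate kinase release luminescence · Read-out basis – lysis from increased AK signal · Benchmarks – Clomiphene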
ERAP1 inh = human ERAP1 aminopeptidase inhibitors, primary screen, biochemical, single point, plate reader | Endoplasmic reticulum aminopeptidase 1 (Homo sapiens), Q9NZ08 | recombinant ERAP1, Leu-AMC fluorescence, 60 min | inhibition, % at 10.7 µM | 340,000 compounds, 0.15% hits;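 active means mean replicate inhibition of at least 30%, or all replicates individually reaching that 30% level; inactive means mean below 30% and not every replicate reaching it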;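 further: 0% = neutral control wells and 100% = L-leucinethiol positive control wells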
Target sequence (Q9NZ08 whole entry, looked up): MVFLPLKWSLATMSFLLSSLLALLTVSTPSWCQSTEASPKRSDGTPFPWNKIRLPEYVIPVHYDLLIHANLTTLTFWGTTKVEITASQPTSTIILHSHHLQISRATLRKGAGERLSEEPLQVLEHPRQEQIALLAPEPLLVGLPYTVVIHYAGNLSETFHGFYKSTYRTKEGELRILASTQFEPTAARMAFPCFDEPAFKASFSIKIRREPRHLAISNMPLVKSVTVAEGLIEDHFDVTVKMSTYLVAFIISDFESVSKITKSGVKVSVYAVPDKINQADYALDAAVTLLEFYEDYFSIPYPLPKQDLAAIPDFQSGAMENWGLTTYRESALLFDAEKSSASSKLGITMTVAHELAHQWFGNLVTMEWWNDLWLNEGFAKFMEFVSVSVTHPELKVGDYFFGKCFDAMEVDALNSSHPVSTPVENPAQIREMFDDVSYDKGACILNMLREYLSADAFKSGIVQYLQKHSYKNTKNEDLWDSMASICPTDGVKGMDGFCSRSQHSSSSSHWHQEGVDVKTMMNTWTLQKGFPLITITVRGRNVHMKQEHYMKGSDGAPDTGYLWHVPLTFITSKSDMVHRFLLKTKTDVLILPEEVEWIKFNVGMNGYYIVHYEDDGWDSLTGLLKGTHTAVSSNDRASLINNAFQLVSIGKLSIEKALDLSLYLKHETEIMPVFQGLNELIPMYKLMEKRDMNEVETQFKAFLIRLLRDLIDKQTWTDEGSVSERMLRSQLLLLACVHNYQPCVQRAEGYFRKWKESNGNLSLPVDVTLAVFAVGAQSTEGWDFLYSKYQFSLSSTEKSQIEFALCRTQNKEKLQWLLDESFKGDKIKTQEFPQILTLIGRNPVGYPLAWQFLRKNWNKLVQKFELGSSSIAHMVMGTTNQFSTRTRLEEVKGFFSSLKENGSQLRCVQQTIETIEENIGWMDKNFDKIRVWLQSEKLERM
Numbers without * were called inactive; i = inactive; ? = inconclusive; · = no result shown; [ ] = dose if it differs, or a comment. This is a sample that favours compounds with a hit; in the whole collection about 3.5% have one here.

SMILES | HIV Env fusion | Wnt act | MITF TRPM1 HTS | esBAF inh | Cneo AK release | ERAP1 inh
C=CCN=C1S/C(=C\c2ccc(N(C)C)cc2)C(=O)N1CC=C | -35 | 37* | 99* | · | · | -2
Clc1ccc(-c2cc3ccccc3[nH]2)cc1 | -39 | 42* | · | 81* | -13 | ·
N/C(=N\OC(=O)c1ccccc1Cl)c1ccc(Cl)cc1 | · | · | 45 | · | · | ·
CC(=O)Nc1ccc2c(c1)nc1n2CCOC1 | -28 | · | 0 | -7 | 14 | ·
Cc1cc(C(=O)CN2C(=O)NC3(CCCCC3)C2=O)c(C)n1Cc1ccco1 | -63 | 73* | ? | · | -2 | ·
Cc1cccc(NC(=S)NNC(=O)c2sccc2C)c1 | · | · | 21 | 42* | -2 | ·
O=C(Oc1c(CN2CCOCC2)cc(Cl)c2cccnc12)c1cccs1 | 15 | 47* | -71 | -10 | 0 | 1
Cc1ccc(NC(=O)Nc2ccc3c(c2)OCO3)nc1 | -61 | ? | 130* | 48* | · | 6
CC(C)c1ccc(/C=N/N2CCCCC2)cc1 | -48 | 45* | 98* | · | · | 1
CC(=O)c1ccc(OCc2cc(C(=O)N3CCOCC3)no2)cc1 | -35 | 16 | 65 | 61* | 2 | -3
COCC(=O)Nc1ccc2c(c1)OC[C@@H](C)N(C(=O)Cc1cccnc1)C[C@H](C)[C@@H](OC)CN(C)C2=O | · | · | · | -6 | 92* | 2
COc1cccc(-c2cn(CC[C@@H]3CC[C@H](NS(=O)(=O)Cc4ccccc4)[C@H](CO)O3)nn2)c1 | 5[16.7 µM] | · | · | 0 | 0 | -3
CCCC(NC(=O)c1c(C)noc1C)C12CC3CC(CC(C3)C1)C2 (stereo unspecified) | 60* | -4 | 7 | -1 | -1 | -2
O=c1c2c(nc3c(-c4cccc5ccccc45)c[nH]n13)CCC2 | · | · | 7 | -1 | 1 | ·
CN(CC(=O)Nc1c(Cl)cccc1Cl)C(=O)CNC(=O)c1sc2ccccc2c1Cl | · | 2 | · | 35 | 1 | 1
C/C(=N\Nc1cccc2cccnc12)c1ccc[nH]1 | -157 | 42* | 48 | 47* | -5 | -2
O=C(Nc1ccccc1F)N[C@@H]1C=C[C@@H](CC(=O)N2CCCCC2)O[C@H]1CO | -6[16.7 µM] | · | · | -4 | 1 | 0
CC1=C(C(=O)OCCOc2ccccc2)C(c2coc3ccccc3c2=O)C2=C(CCCC2=O)N1 (stereo unspecified) | 57* | -1 | · | · | · | 2
Cc1ccc(-c2ccc3c(c2)O[C@@H](CN(C)C(=O)C2CCCCC2)[C@@H](C)CN([C@H](C)CO)S3(=O)=O)cc1 | 26[16.7 µM] | · | · | · | · | ·
Cc1ccc(C)c(OCc2cc(C(=O)NC3CCOC(C)(C)C3)no2)c1 (stereo unspecified) | -88 | 12 | 17 | 51* | 1 | 2
O=C(NC1CCC1)[C@@H]1[C@@H](CO)[C@@H]2Cn3c(ccc(-c4ccccc4F)c3=O)[C@@H]2N1Cc1cocn1 | · | · | · | -2 | -1 | -1
COC(=O)C[C@@H]1CC[C@@H](NS(=O)(=O)c2ccc(OC)cc2)[C@H](CO)O1 | 10[16.7 µM] | · | · | -4 | 18 | 0
C[C@@H]1CN([C@@H](C)CO)C(=O)c2c(c3ccccc3n2C)-c2ccccc2CO[C@@H]1CN(C)C(=O)CCC(F)(F)F | -15[16.7 µM] | · | · | 5 | 0 | 1
CCOC(=O)c1sc(NC(=O)Nc2ccc(Cl)cc2)cc1C | 74* | 15 | 33 | · | -8 | ·
C[C@@H]1CCCCO[C@@H](CN(C)CC2CCCCC2)[C@@H](C)CN([C@@H](C)CO)C(=O)c2cc(NS(=O)(=O)c3ccc(F)cc3)ccc2O1 | 6[16.7 µM] | · | · | 8 | 5 | -10
SMILES | HIV Env fusion | Wnt act | MITF TRPM1 HTS | esBAF inh | Cneo AK release | ERAP1 inh
N/C(=N\OC(=O)CC1CCCCC1)c1ccc(Br)cc1 | -10 | -1 | 27 | · | 1 | -3
COC(=O)[C@H]1[C@H](CO)[C@H]2Cn3c(ccc(-c4ccccc4F)c3=O)[C@H]2N1CC1CCOCC1 | · | · | · | 3 | 50 | 1
O=C1CC(NS(=O)(=O)c2ccc(F)cc2)CN1c1ccc2c(c1)OCCO2 (stereo unspecified) | 5 | 4 | 12 | · | -1 | 1
C[C@@H]1CN([C@@H](C)CO)C(=O)c2cccc(NC(=O)Nc3ccc(F)cc3)c2O[C@H]1CN(C)Cc1ccc(Cl)c(Cl)c1 | · | · | · | 7 | -3 | 0
O=C(Cc1ccccc1)N[C@H]1C=C[C@H](CC(=O)N2CCOCC2)O[C@@H]1CO | -2[16.7 µM] | · | · | -2 | -2 | -4
C[C@@H]1CCCCO[C@@H](CN(C)S(=O)(=O)c2cccs2)[C@H](C)CN([C@@H](C)CO)C(=O)c2cc(NC(=O)C3CCCCC3)ccc2O1 | -62[16.7 µM] | · | · | 0 | 2 | 0
C[C@@H]1CN([C@H](C)CO)C(=O)c2cc(C3=CCCC3)cnc2O[C@@H]1CN(C)C | -2[16.7 µM] | · | · | -3 | -4 | 1
O=C(NC1CCCCC1)N[C@@H]1C=C[C@@H](CC(=O)N2CCOCC2)O[C@H]1CO | · | · | · | 1 | 0 | -4
O=[N+]([O-])c1ccc(C(O)CSC(=S)N2CCCCC2)cc1 (stereo unspecified) | -29 | 19 | 46 | 45* | 6 | -1
c1cc(-c2noc(CCC3CCCC3)n2)ccn1 | · | · | 24 | · | 0 | ·
Cc1cc(C)nc(NC(=O)/C=C/c2ccc(Cl)cc2Cl)c1 | · | · | 88* | 66* | 0 | ·
O=C1CCC(=O)N1CCSC(=S)N1CCOCC1 | -16 | 35* | · | · | · | 13
O=C(Cn1nnc2ccccc21)c1ccc(Cl)cc1 | -34 | 45* | 74 | 15 | 0 | ·
CCCC(=O)NC(c1cccc([N+](=O)[O-])c1)c1ccc2cccnc2c1O (stereo unspecified) | 92* | -2 | · | -53 | -1 | 2
CCC(=O)Nc1nnc(/C=C/c2ccc(OC)cc2)s1 | -18 | 34* | · | · | · | ·
Cc1nn2c(N)c(C#N)cnc2c1-c1ccccc1 | · | · | 46 | 9 | 0 | ·
C[C@@H]1CCCCO[C@@H](CN(C)Cc2ccc(C(F)(F)F)cc2)[C@@H](C)CN([C@@H](C)CO)C(=O)c2cc(NC(=O)Nc3ccc4c(c3)OCO4)ccc2O1 | 5[16.7 µM] | · | · | -1 | 2 | -3
O=C(NC1CCCC1)c1cc(-c2ccc(F)cc2)on1 | -31 | -2 | 62 | 30 | 2 | -1
COc1cccc(C#Cc2ccc([C@H]3[C@@H](CO)N(C(=O)C4CCCC4)[C@H]3C#N)cc2)c1 | 69*[16.7 µM] | · | · | · | · | 6
Cc1ccc(NC(=O)Nc2cccc(F)c2)nc1 | -52 | 4 | · | 53* | -1 | 0
c1ccc(CSCc2nc3ccccc3[nH]2)cc1 | -36 | · | 111* | · | -1 | ·
COc1ccc(N2CC(C)Cn3c2nc2c3c(=O)n(Cc3ccccc3)c(=O)n2C)c(OC)c1 (stereo unspecified) | 20 | 0 | -6 | 7 | -9 | ·
CCNC(=S)N/N=C/c1cc(C)n(-c2ccc(Cl)cc2)c1C | -27 | 1 | 86* | · | · | 0
COc1ccc(S(=O)(=O)N(C)C[C@@H]2Oc3c(NC(=O)C4CC4)cccc3C(=O)N([C@@H](C)CO)C[C@H]2C)cc1 | 8[16.7 µM] | · | · | -2 | 5 | -1
